{"source": "ChEMBL document CHEMBL2169866", "about": "“Antihypertensive profile of 2-thienyl-3,4-methylenedioxybenzoylhydrazone is mediated by activation of the A2A adenosine receptor” (Eur J Med Chem, 2012)", "key": {"Rattus norvegicus [1]": {"test_system": "Rattus norvegicus", "experiment": "Antihypertensive activity in spontaneous hypertensive rat assessed as reduction in diastolic blood pressure at 10 mg/kg/day, ip for 14 days (reference value: 175.9 +/-7.3 mmHg)", "details": "route intraperitoneal"}, "Aorta [2]": {"test_system": "Aorta", "experiment": "Vasorelaxation activity in WKY rat aortic rings with intact endothelium assessed as reduction in phenylephrine-induced contraction relative to untreated control", "assay_type": "functional", "design": "scale not given: the % may be the effect or the level left", "how_it_was_run": "(§1)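 Isolated thoracic aortic rings from WKY rats were studied by isometric tension recording. Endothelium was judged intact when acetylcholine gave >80% relaxation, and was removed mechanically where stated. Rings were precontracted with a single phenylephrine concentration (10), then exposed to cumulative test concentrations (1–300). DMSO served as control. L-NAME, ZM 241385 (100 nM) or glibenclamide (5 µM) were added 20 min before phenylephrine. IC50 was derived per experiment. n = 6, mean ± SEM.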"}, "Rattus norvegicus [3]": {"test_system": "Rattus norvegicus", "experiment": "Effect on heart rate in spontaneous hypertensive rat at 20 mg/kg/day, po for 7 days (reference value: 383 +/- 21 bpm)", "assay_type": "organism-based", "design": "route oral", "details": "in vivo, 168 h", "how_it_was_run": "(§2)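 Male SHR, 13 weeks old, received 20 mg/kg orally once daily for 14 days. Noninvasive tail-cuff plethysmography 4 h post-dose gave systolic pressure, diastolic pressure and heart rate. Measurements were made at baseline and on days 1, 3, 5, 7, 11 and 14. n = 6, mean ± SEM.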"}, "[4]": {"target": "Adenosine receptor A2a (Homo sapiens) (UniProt P29274)", "sequence (P29274 whole entry)": "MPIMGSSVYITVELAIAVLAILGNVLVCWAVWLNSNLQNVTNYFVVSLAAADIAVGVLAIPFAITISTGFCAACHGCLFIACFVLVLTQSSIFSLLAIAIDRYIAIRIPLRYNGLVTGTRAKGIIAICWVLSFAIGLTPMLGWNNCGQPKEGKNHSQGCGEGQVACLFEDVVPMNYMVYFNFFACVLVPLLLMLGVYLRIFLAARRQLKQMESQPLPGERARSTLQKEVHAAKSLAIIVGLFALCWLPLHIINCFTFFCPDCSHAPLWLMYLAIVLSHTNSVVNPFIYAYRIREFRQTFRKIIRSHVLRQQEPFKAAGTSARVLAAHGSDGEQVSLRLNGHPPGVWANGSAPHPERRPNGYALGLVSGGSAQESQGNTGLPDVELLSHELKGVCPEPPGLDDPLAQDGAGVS", "experiment": "Displacement of [3HCGS21680 from human recombinant A2A receptor expressed in HEK293 cells at 10 uM", "assay_type": "cell-based", "how_it_was_run": "(§3)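 Radioligand competition binding used agonist radioligands at these levels: [3H]CCPA 1 nM for A1, [3H]CGS21680 6 nM for A2A, and [125I]AB-MECA 0.15 nM for A3. Results are expressed as percent inhibition of control specific binding: 100 − (measured specific binding / control specific binding × 100).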"}, "Rattus norvegicus [5]": {"test_system": "Rattus norvegicus", "experiment": "Antihypertensive activity in spontaneous hypertensive rat assessed as reduction in diastolic blood pressure at 20 mg/kg/day, po for 7 days (reference value: 72.6 +/- 4.7 mmHg)", "assay_type": "functional, Artery", "how_it_was_run": "as §2"}, "Rattus norvegicus [6]": {"test_system": "Rattus norvegicus", "experiment": "Effect on heart rate in WKY rat at 10 mg/kg/day, ip for 7 days (reference value: 383 +/- 21 bpm)", "details": "in vivo, 168 h"}, "Rattus norvegicus [7]": {"test_system": "Rattus norvegicus", "experiment": "Antihypertensive activity in spontaneous hypertensive rat assessed as reduction in systolic blood pressure at 20 mg/kg/day, po for 14 days (reference value: 121.2 +/- 4.5 mmHg)", "assay_type": "functional, Artery", "how_it_was_run": "as §2"}, "Aorta [8]": {"test_system": "Aorta", "experiment": "Vasorelaxation activity in WKY rat aortic rings with intact endothelium assessed as reduction in phenylephrine-induced contraction in presence of 100 nM A2A antagonist ZM241385", "assay_type": "functional", "design": "scale not given: the % may be the effect or the level left", "how_it_was_run": "as §1"}, "[9]": {"target": "T1, Adenosine receptor A3 (Homo sapiens) (UniProt P0DMS8)", "T1 sequence (whole entry)": "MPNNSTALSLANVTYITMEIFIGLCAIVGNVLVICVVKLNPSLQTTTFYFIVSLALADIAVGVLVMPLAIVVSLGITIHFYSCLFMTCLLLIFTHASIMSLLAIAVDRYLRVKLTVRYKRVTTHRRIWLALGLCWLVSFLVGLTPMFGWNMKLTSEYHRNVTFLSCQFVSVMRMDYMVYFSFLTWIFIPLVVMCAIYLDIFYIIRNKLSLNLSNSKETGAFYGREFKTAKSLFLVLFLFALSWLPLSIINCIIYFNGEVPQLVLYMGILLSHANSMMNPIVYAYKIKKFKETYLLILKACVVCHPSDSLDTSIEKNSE", "experiment": "Displacement of [[125I]AB-MECA from human recombinant A3 receptor expressed in HEK293 cells at 10 uM", "assay_type": "cell-based", "how_it_was_run": "as §3"}, "[10]": {"target": "T2, Adenosine receptor A1 (Homo sapiens) (UniProt P30542)", "T2 sequence (whole entry)": "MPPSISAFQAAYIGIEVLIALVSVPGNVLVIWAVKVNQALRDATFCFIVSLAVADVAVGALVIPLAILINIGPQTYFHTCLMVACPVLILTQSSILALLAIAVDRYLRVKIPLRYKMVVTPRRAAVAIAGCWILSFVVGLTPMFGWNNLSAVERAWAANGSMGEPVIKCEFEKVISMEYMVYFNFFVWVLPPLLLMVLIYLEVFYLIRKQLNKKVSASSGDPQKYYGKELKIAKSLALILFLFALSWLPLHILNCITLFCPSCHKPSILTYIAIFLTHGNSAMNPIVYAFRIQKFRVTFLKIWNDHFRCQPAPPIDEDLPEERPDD", "experiment": "Displacement of [3H]CCPA from human recombinant A1 receptor expressed in CHO cells at 10 uM", "assay_type": "cell-based", "how_it_was_run": "as §3"}, "Rattus norvegicus [11]": {"test_system": "Rattus norvegicus", "experiment": "Antihypertensive activity in spontaneous hypertensive rat assessed as reduction in systolic blood pressure at 20 mg/kg/day, po for 7 days (reference value: 121.2 +/- 4.5 mmHg)", "assay_type": "functional, Artery", "how_it_was_run": "as §2"}, "Rattus norvegicus [12]": {"test_system": "Rattus norvegicus", "experiment": "Antihypertensive activity in spontaneous hypertensive rat assessed as reduction in diastolic blood pressure at 20 mg/kg/day, po for 14 days (reference value: 72.6 +/- 4.7 mmHg)", "assay_type": "functional, Artery", "how_it_was_run": "as §2"}, "Rattus norvegicus [13]": {"test_system": "Rattus norvegicus", "experiment": "Antihypertensive activity in spontaneous hypertensive rat assessed as reduction in diastolic blood pressure at 10 mg/kg/day, ip for 7 days (reference value: 175.9 +/-7.3 mmHg)", "details": "route intraperitoneal"}, "Rattus norvegicus [14]": {"test_system": "Rattus norvegicus", "experiment": "Effect on diastolic blood pressure in WKY rat at 10 mg/kg/day, ip for 14 days (reference value: 72.6 +/- 4.7 mmHg)", "details": "in vivo, 336 h"}, "Rattus norvegicus [15]": {"test_system": "Rattus norvegicus", "experiment": "Effect on heart rate in WKY rat at 10 mg/kg/day, ip for 14 days (reference value: 383 +/- 21 bpm)", "details": "in vivo, 336 h"}, "Rattus norvegicus [16]": {"test_system": "Rattus norvegicus", "experiment": "Effect on heart rate in spontaneous hypertensive rat at 10 mg/kg/day, ip for 14 days (reference value: 419 +/- 11 bpm)", "details": "in vivo, 336 h"}, "Rattus norvegicus [17]": {"test_system": "Rattus norvegicus", "experiment": "Effect on systolic blood pressure in WKY rat at 10 mg/kg/day, ip for 14 days (reference value: 121.1 +/- 4.5 mmHg)", "details": "in vivo, 336 h"}, "Aorta [18]": {"test_system": "Aorta", "experiment": "Vasorelaxation activity in WKY rat aortic rings with intact endothelium assessed as reduction in phenylephrine-induced contraction in presence of 100 uM NOS inhibitor L-NAME", "assay_type": "functional", "design": "scale not given: the % may be the effect or the level left", "how_it_was_run": "as §1"}, "Rattus norvegicus [19]": {"test_system": "Rattus norvegicus", "experiment": "Antihypertensive activity in spontaneous hypertensive rat assessed as reduction in systolic blood pressure at 10 mg/kg/day, ip for 7 days (reference value: 226 +/-11 mmHg)", "details": "route intraperitoneal"}, "Rattus norvegicus [20]": {"test_system": "Rattus norvegicus", "experiment": "Antihypertensive activity in spontaneous hypertensive rat assessed as reduction in systolic blood pressure at 10 mg/kg/day, ip for 14 days (reference value: 226 +/-11 mmHg)", "details": "route intraperitoneal"}, "Rattus norvegicus [21]": {"test_system": "Rattus norvegicus", "experiment": "Effect on systolic blood pressure in WKY rat at 10 mg/kg/day, ip for 7 days (reference value: 121.1 +/- 4.5 mmHg)", "details": "in vivo, 168 h"}, "Rattus norvegicus [22]": {"test_system": "Rattus norvegicus", "experiment": "Effect on heart rate in spontaneous hypertensive rat at 10 mg/kg/day, ip for 7 days (reference value: 419 +/- 11 bpm)", "details": "in vivo, 168 h"}, "Aorta [23]": {"test_system": "Aorta", "experiment": "Vasorelaxation activity in WKY rat aortic rings with denuded endothelium assessed as reduction in phenylephrine-induced contraction relative to untreated control", "assay_type": "functional", "design": "scale not given: the % may be the effect or the level left", "how_it_was_run": "as §1"}, "Rattus norvegicus [24]": {"test_system": "Rattus norvegicus", "experiment": "Effect on diastolic blood pressure in WKY rat at 10 mg/kg/day, ip for 7 days (reference value: 72.6 +/- 4.7 mmHg)", "details": "in vivo, 168 h"}, "Rattus norvegicus [25]": {"test_system": "Rattus norvegicus", "experiment": "Effect on heart rate in spontaneous hypertensive rat at 20 mg/kg/day, po for 14 days (reference value: 383 +/- 21 bpm)", "assay_type": "organism-based", "design": "route oral", "details": "in vivo, 336 h", "how_it_was_run": "as §2"}, "Aorta [26]": {"test_system": "Aorta", "experiment": "Vasorelaxation activity in WKY rat aortic rings with denuded endothelium assessed as reduction in phenylephrine-induced contraction in presence of 5 uM KATP channel blocker glibenclamide", "assay_type": "functional", "design": "scale not given: the % may be the effect or the level left", "how_it_was_run": "as §1"}, "Aorta [27]": {"test_system": "Aorta", "experiment": "Vasorelaxation activity in WKY rat aortic rings with intact endothelium assessed as reduction in phenylephrine-induced contraction", "assay_type": "functional, tissue-based", "how_it_was_run": "as §1"}}}
{"smiles": "O=C(N/N=C/c1ccc2c(c1)OCO2)c1cccs1", "values": [{"measurement": "Activity", "setting": "Rattus norvegicus [1]", "value": 95.5, "unit": "mmHg"}, {"measurement": "Activity", "setting": "Aorta [2]", "value": 100, "unit": "%"}, {"measurement": "Activity", "setting": "Rattus norvegicus [3]", "value": 379, "unit": "bpm"}, {"measurement": "inhibition", "setting": "[4]", "value": 47.5, "unit": "%"}, {"measurement": "Activity", "setting": "Rattus norvegicus [5]", "value": 79.4, "unit": "mmHg"}, {"measurement": "Activity", "setting": "Rattus norvegicus [6]", "value": 379, "unit": "bpm"}, {"measurement": "Activity", "setting": "Rattus norvegicus [7]", "value": 109, "unit": "mmHg"}, {"measurement": "Activity", "setting": "Aorta [8]", "value": 8.3, "unit": "%"}, {"measurement": "inhibition", "setting": "[9]", "value": 67.5, "unit": "%"}, {"measurement": "inhibition", "setting": "[10]", "value": 29.1, "unit": "%"}, {"measurement": "Activity", "setting": "Rattus norvegicus [11]", "value": 109, "unit": "mmHg"}, {"measurement": "Activity", "setting": "Rattus norvegicus [12]", "value": 88, "unit": "mmHg"}, {"measurement": "Activity", "setting": "Rattus norvegicus [13]", "value": 106.2, "unit": "mmHg"}, {"measurement": "Activity", "setting": "Rattus norvegicus [14]", "value": 88, "unit": "mmHg"}, {"measurement": "Activity", "setting": "Rattus norvegicus [15]", "value": 398, "unit": "bpm"}, {"measurement": "Activity", "setting": "Rattus norvegicus [16]", "value": 344.8, "unit": "bpm"}, {"measurement": "Activity", "setting": "Rattus norvegicus [17]", "value": 109, "unit": "mmHg"}, {"measurement": "Activity", "setting": "Aorta [18]", "value": 9.1, "unit": "%"}, {"measurement": "Activity", "setting": "Rattus norvegicus [19]", "value": 126.2, "unit": "mmHg"}, {"measurement": "Activity", "setting": "Rattus norvegicus [20]", "value": 118, "unit": "mmHg"}, {"measurement": "Activity", "setting": "Rattus norvegicus [21]", "value": 109, "unit": "mmHg"}, {"measurement": "Activity", "setting": "Rattus norvegicus [22]", "value": 376, "unit": "bpm"}, {"measurement": "Activity", "setting": "Aorta [23]", "value": 28.4, "unit": "%"}, {"measurement": "Activity", "setting": "Rattus norvegicus [24]", "value": 79.4, "unit": "mmHg"}, {"measurement": "Activity", "setting": "Rattus norvegicus [25]", "value": 398, "unit": "bpm"}, {"measurement": "Activity", "setting": "Aorta [26]", "value": 3.6, "unit": "%"}, {"measurement": "Activity", "setting": "Aorta [27]", "value": "Dose-dependent effect"}, {"measurement": "IC50", "setting": "Aorta [27]", "value": 6.9, "unit": "µM"}]}
